Results pooled from the literature.
Lines come from different studies, so protocols differ.
Target: Homeodomain-interacting protein kinase 1 (HIPK1, Homo sapiens, UniProt Q86Z02)

SMILES	read-out	method	concentration	remaining binding [%]
N[C@@H]1CCN(c2nccc(-c3cnn4ncccc34)n2)C1	binding	–	1 µM	43
CNC(=O)[C@@H]1CC[C@@H](n2c(-c3ccc4cnccc4c3)nc3ccc(C(=O)NCc4cccc(C(N)=O)c4)cc32)C1	binding	competition with immobilised ligand	1 µM	85
COc1ccnn2ncc(-c3ccnc(N(C)C)n3)c12	binding	–	1 µM	55
O=C(c1ccc(Nc2nccc(-c3cc4ccccc4s3)n2)cc1)N1CCC(N2CCCC2)CC1	binding	competition with immobilised ligand	1 µM	13
CN(C)c1nccc(-c2cnn3ncccc23)n1	binding	–	1 µM	55
COc1cnc(Nc2cccc(S(N)(=O)=O)c2)nc1N1CCN(c2ccccc2)CC1	binding	competition with immobilised ligand	1 µM	98
Cc1cc(-n2nc(Cc3cc(F)cc(C(F)(F)F)c3)nc2C)ccc1C(N)=O	cell-free assay	competition with immobilised ligand	1 µM	92
CCN1CCN(Cc2ccc(C(=O)Nc3ccc(C)c(Oc4ccc5c(c4)CC(=O)N5)c3)cc2C(F)(F)F)CC1	binding	competition with immobilised ligand	1 µM	83
CN(CCCC(F)(F)F)c1nccc(-c2cnn3ncccc23)n1	binding	–	1 µM	70
CS(=O)(=O)NCC[C@H](NC(=O)c1cncc2c1cnn2-c1ccc(F)cc1)c1ccnc(S(C)(=O)=O)c1	cell-free assay	competition with immobilised ligand	1 µM	100
C=CC(=O)N1CCC(C(=O)NCC(=O)N2CCN(c3nc(-c4cnc(N)nc4C(F)F)nc(N4CCOCC4)n3)CC2)CC1	binding	competition with immobilised ligand	1 µM	97
O=C(NS(=O)(=O)c1ccc(NCC2CCOCC2)c([N+](=O)[O-])c1)c1ccc(N2CCN(Cc3ccc(C(F)(F)F)cc3-c3ccc(Cl)cc3)CC2)cc1Oc1cnc2[nH]ccc2c1	cell-free assay	competition with immobilised ligand	1 µM	84
C[C@H]1CCN(c2nccc(-c3cnn4ncccc34)n2)C1	binding	–	1 µM	40
O=C(NCCCN1CCOCC1)c1ccc(Nc2ncc(Cl)c(-c3ccc(Cl)s3)n2)cc1	binding	competition with immobilised ligand	1 µM	8.7
CC(=O)C1=C(C)N(c2cccc(C(F)(F)F)c2)C(=O)N[C@@H]1c1ccc(C#N)nc1	cell-free assay	competition with immobilised ligand	1 µM	72.6
O=C(c1ccc(Nc2ncc(Cl)c(-c3ccc(Cl)s3)n2)cc1)N1CCC(N2CCCC2)CC1	binding	competition with immobilised ligand	1 µM	1.3
COc1cc(-c2cn(C3CCc4ccccc4N(CC(F)(F)F)C3=O)nn2)ccc1-n1ccc(C)n1 (stereo not drawn)	cell-free assay	competition with immobilised ligand	1 µM	96
c1cncc(-c2cccc(Nc3nccc(NC4CCCCC4)n3)c2)c1	binding	competition with immobilised ligand	10 µM	56
C[C@H](NC(=O)c1cnc2n1[C@](C)(Cc1ccc(C#N)cc1)C(=O)N2c1cc(Cl)c(F)c(Cl)c1)C(=O)NC1(c2ccccn2)CC1	cell-free assay	competition with immobilised ligand	1 µM	97
Cc1cnn2ncc(-c3ccnc(N(C)C)n3)c2c1	binding	–	1 µM	39
O=C(Nc1c[nH]nc1C(=O)NC1CCNCC1)c1cc(F)cc(F)c1	binding	competition with immobilised ligand	1 µM	33
